Experimental data from ChEMBL document CHEMBL1139463, “SAR by MS: discovery of a new class of RNA-binding small molecules for the hepatitis C virus: internal ribosome entry site IIA subdomain” (J Med Chem, 2005).

Target: not listed separately
Test: Binding affinity to HCV 29-mer 2A RNA by MS based binding assay
Design: species or system Hepacivirus hominis
Conditions: not given

Row | Kd [µM] | Structure (SMILES)
1 | 48 | CC(C)CCOc1ccc2nc(N)n(CCCN(C)C)c2c1
2 | 125 | Nc1nc2ccccc2n1CCCN1CCCC1
3 | > 200 | COc1ccc2c(c1)nc(N)n2CCCN(C)C
4 | 40 | COc1ccc2nc(N)n(CCCN(C)C)c2c1
5 | 10 | CN(C)CCCOc1ccc2nc(N)n(CCCN(C)C)c2c1
6 | 8 | CN(C)CCCn1c(N)nc2ccc(OCCN(C)C)cc21
7 | > 100 | CN(C)CCCOc1ccc2c(c1)nc(N)n2CCCN(C)C
8 | 130 | CCN(CC)CCCn1c(N)nc2ccccc21
9 | > 200 | CCCCN(CCCC)CCCn1c(N)nc2ccccc21
10 | > 100 | CN(C)CCCOc1ccc2nc(N)[nH]c2c1
11 | > 100 | CN(C)CCCOc1ccc2ncn(CCCN(C)C)c2c1
12 | > 200 | Nc1nc2ccccc2n1CCCN1CCOCC1
13 | 7 | CN(C)CCCCOc1ccc2nc(N)n(CCCN(C)C)c2c1
14 | 50 | COc1cccc2nc(N)n(CCCN(C)C)c12
15 | 99 | CN(C)CCCn1c(N)nc2ccc(OCc3ccccc3)cc21
16 | > 200 | COc1cccc2c1nc(N)n2CCCN(C)C
17 | 100 | CN(C)CCCn1c(N)nc2ccccc21
18 | > 200 | CCCn1c(N)nc2ccccc21

Test system: Hepatitis C virus
Test: Reduction of HCV RNA levels by HCV replicon assay
Format: functional, organism-based, Hepacivirus hominis
Conditions: not given
Procedure, shortened: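 HCV replicon cells treated with compound; intracellular HCV RNA levels quantified by RT-PCR.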

Row | EC50 [µM] | Structure (SMILES)
19 | 3.9 | CN(C)CCCn1c(N)nc2ccc3c(c21)CC(CN(C)C)CO3 (stereo not given)
20 | 5.4 | CN(C)CC1COc2ccc3nc4n(c3c2C1)CC(CN(C)C)CN4 (stereo not given)
21 | 29 | CN(C)CCCOc1ccc2nc3n(c2c1)CC(CN(C)C)CN3 (stereo not given)
22 | 37 | CN(C)CCCOc1ccc2nc(N)n(CCCN(C)C)c2c1
23 | 1.5 | CN(C)CCCn1c(N)nc2ccc3c(c21)CC(CN(C)C)O3 (stereo not given)

Test system: not listed separately
Test: Cytotoxicity against Huh7 cells by MTT assay
Format: cell-based, Huh-7
Conditions: human
Procedure, shortened: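 Huh-7 cells; viability read by MTT; 50% cytotoxic concentration (CC50) reported.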

Row | Structure (SMILES) | CC50 [µM]
24 | CN(C)CCCn1c(N)nc2ccc3c(c21)CC(CN(C)C)CO3 (stereo not given) | > 100
25 | CN(C)CC1COc2ccc3nc4n(c3c2C1)CC(CN(C)C)CN4 (stereo not given) | > 100
26 | CN(C)CCCOc1ccc2nc3n(c2c1)CC(CN(C)C)CN3 (stereo not given) | > 100
27 | CN(C)CCCOc1ccc2nc(N)n(CCCN(C)C)c2c1 | > 100
28 | CN(C)CCCn1c(N)nc2ccc3c(c21)CC(CN(C)C)O3 (stereo not given) | > 100
29 | CN(C)CCCn1c(N)nc2ccccc21 | > 100

Target: not listed separately
Test: Binding affinity to HCV 40-mer RNA by MS based binding assay
Design: species or system Hepacivirus hominis
Conditions: not given

Row | Kd [µM] | Structure (SMILES)
30 | 0.86 | CN(C)CCCn1c(N)nc2ccc3c(c21)CC(CN(C)C)CO3 (stereo not given)
31 | 0.72 | CN(C)CC1COc2ccc3nc4n(c3c2C1)CC(CN(C)C)CN4 (stereo not given)
32 | 3.5 | CN(C)CCCOc1ccc2nc3n(c2c1)CC(CN(C)C)CN3 (stereo not given)
33 | 17 | CN(C)CCCOc1ccc2nc(N)n(CCCN(C)C)c2c1
34 | 1.7 | CN(C)CCCn1c(N)nc2ccc3c(c21)CC(CN(C)C)O3 (stereo not given)
35 | > 100 | CN(C)CCCn1c(N)nc2ccccc21
